Autophagy mod = autophagy modulators in MEF cells, primary screen, imaging, high-content, MEF GFP-LC3; AID 463193, 2010; MEF GFP-LC3 puncta imaging; test concentration mostly 10 µM; calls only at 10 µM (by protocol); 190,000 compounds, 0.98% hits;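 active = percentage of spot-positive cells more than 3 SD above its plate mean, without a fluorescence outlier flag or 80% toxicity; inconclusive = no clear call, values can overlap the other calls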
WT yeast gro inh = growth inhibition of WT strain, primary screen, mitochondrial fusion inhibitor project, WT and mutant strains, chemical genetic. mitochondrial fusion phenotypic screen. inhibition, % at 10 µM. 190,000 compounds, 2.1% hits. AID 1362, 2008; in the data active = inhibition above about 58%; tested in S. cerevisiae
SKKanGAS inh = S. pyogenes SKKanGAS growth inhibitors in kanamycin, primary screen, streptokinase expression inhibitor project, SKKanGAS strain, BacTiter-Glo luminescence; 6 h; inhibition, % at 7.5 µM; 300,000 compounds, 1.3% hits; AID 1662, 2009;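 active = mean replicate score, as percent of positive control median, at least 50; inconclusive = mean below 50 but one replicate at or above 50; inactive = mean and every replicate below 50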;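 also: strain carries kanamycin resistance gene driven by streptokinase promoter and grows in 40 µg/ml kanamycin; loss of luminescence reflects streptokinase promoter inhibition or plain growth inhibition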
Rad51 HR inh = human RAD51 strand exchange inhibitors, primary screen, biochemical, fluorescence. DNA repair protein RAD51 homolog 1 (Homo sapiens), Q06609. hRad51 DNA strand exchange, fluorescence dequenching. inhibition, % at 10 µM. 200,000 compounds, 0.085% hits. AID 1385, 2008;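 active = inhibition above 40% at the single screening dose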
Target sequence (Q06609 whole entry, looked up): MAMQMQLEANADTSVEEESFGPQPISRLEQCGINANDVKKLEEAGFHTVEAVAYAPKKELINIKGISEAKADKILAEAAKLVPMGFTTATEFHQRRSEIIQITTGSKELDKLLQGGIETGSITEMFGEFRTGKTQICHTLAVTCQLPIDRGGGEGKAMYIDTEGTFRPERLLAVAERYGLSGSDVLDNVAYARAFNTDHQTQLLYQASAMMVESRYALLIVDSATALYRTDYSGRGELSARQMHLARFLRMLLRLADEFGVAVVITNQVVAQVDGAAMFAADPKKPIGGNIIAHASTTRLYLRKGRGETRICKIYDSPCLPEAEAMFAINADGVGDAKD
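Assay system: Human Rad51 nucleoprotein filaments preassembled on unlabelled ssDNA | Reagent: Donor/quencher-labelled 47-bp dsDNA substrate | Doses: One concentration, 10 µM final | Times: 37 °C 15-min filament assembly, 30-min compound preincubation, 15-min exchange | Technique: Fluorescein emission 520 nm, excitation 485 nm | Benchmarks: Plate control and blank wells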
KCC2 mod = KCC2 cotransporter modulators, thallium flux, primary screen, cell-based, HEK293 KCC2, FluoZin-2 fluorescence, MLSMR; B-score of Tl+ flux slope (higher = more flux/activation; lower = inhibition) at 10 µM; 190,000 compounds, 2.2% hits; Solute carrier family 12 member 5 (Homo sapiens), Q9H2X9; AID 1456, 2008; KCC2 cells, thallium flux FluoZin-2 fluorescence;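 active = thallium flux slope and its plate-corrected score both differing from the plate sample mean at a set confidence after two filtering rounds, in either direction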;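 also: slope of fluorescence scaled to starting intensity during 10 to 20 s after thallium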
Ins promoter up = insulin promoter activators in MIN6 cells, imaging, high-content screening, mouse beta cells | z-score at 5 µM | 190,000 compounds, 0.3% hits | MIN6 insulin promoter-GFP reporter; active compounds read high;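 active = z-score above 3 at 5 µM with at least 500 cells counted in the well; inconclusive = wells under 500 cells, flagged as cytotoxic or low count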
A number is an active result; n = inactive; u = inconclusive; x = not tested or not shown; + = active, no number. Rows were chosen to be rich in hits. Some 4.2% of all compounds tested hit in one or more screens of this group.

SMILES	Autophagy mod	WT yeast gro inh	SKKanGAS inh	Rad51 HR inh	KCC2 mod	Ins promoter up
CCN(CC)S(=O)(=O)c1ccc2c(c1)nc(SC(C)C(N)=O)n2-c1ccc(OC)cc1 (centres undefined)	n	n	n	63.1	n	x
O=[N+]([O-])c1cc(Oc2cccnc2)cc([N+](=O)[O-])c1	+	n	n	n	n	n
COc1ccc(C(C(=O)NCc2ccc(F)cc2)N(C(=O)c2csnn2)C2CC2)cc1 (centres undefined)	x	x	n	x	x	x
CCCC1CC(C)(c2csc(Nc3ccc(OCC)cc3)n2)OC1=O (centres undefined)	n	69	n	n	n	u
c1ccc(Nc2ncnc3sc4c(c23)CCC4)cc1	n	n	n	n	n	x
CCOc1ccc2c(c1)c(N=O)c(O)n2C	n	n	n	n	n	x
Cn1c(Sc2ccccc2Cl)c(C=O)c2ccccc21	n	n	57	x	x	n
CCCCOC(=O)Nc1ccc(OC)cc1S(=O)(=O)N1CCOCC1	n	n	n	n	-3.28	x
CCCCOc1ccc(C(=O)N(C)CC(=O)Nc2ccc(C)cc2)cc1	x	x	n	x	x	x
Cc1nnc(SCC(=O)Nc2cc(-c3cc(C)c(C)cc3C)nn2-c2ccccc2)s1	n	63	n	n	n	n
O=C(Cc1csc(-c2ccccc2)n1)NCc1ccccc1F	n	n	n	n	n	n
CCOC(=O)Cc1csc(NC(=S)NC(=O)c2ccccc2C)n1	n	n	n	n	29	x
Cc1ccc(S(=O)(=O)c2nc(Nc3ccccc3)sc2Cl)cc1	n	78.8	n	n	n	n
CCSc1ncc(/C=N/Nc2ccc(Cl)cc2)n1C	n	n	n	n	n	n
COc1ccc(C(=O)NC(=S)Nc2ccc(N3CCOCC3)c(Cl)c2)cc1[N+](=O)[O-]	n	n	68	n	n	n
CCCCC(NC(=O)Cc1c(C)c2cc3c(-c4ccccc4)coc3c(C)c2oc1=O)C(=O)O (centres undefined)	x	x	n	x	x	x
C[C@H](NC(=O)c1ccccc1)C(=O)Nc1nc(-c2ccccn2)cs1	n	n	n	n	n	n
O=C1CN(C(=O)c2cc3ccccc3oc2=O)C(c2ccc(F)cc2)c2cc(F)ccc2N1 (centres undefined)	n	n	n	x	n	n
OC(COCC(F)(F)C(F)(F)C(F)(F)C(F)F)Cn1c2ccc(Cl)cc2c2cc(Cl)ccc21 (centres undefined)	n	85.8	109.9	n	n	n
COc1ccccc1OCCCCCc1c(C)n[nH]c1C	n	n	66	n	n	n
COCCNC(=O)C1CCC(CNS(=O)(=O)c2ccccc2)CC1 (centres undefined)	x	x	n	x	x	x
CC(C)NC1=C(Cl)C(=O)c2ccccc2C1=O	n	n	n	n	n	n
COc1cc(C(C)=O)ccc1OCC(=O)OCCCOC(=O)COc1ccc(C(C)=O)cc1OC	x	x	n	x	x	x
CCCCNC(=O)C1CC(=O)N(CCc2ccc(C)cc2)C1 (centres undefined)	x	x	n	x	x	x
CCOc1ccc(-c2n[nH]c(C)c2Oc2ccccc2OC)c(O)c1	n	n	n	n	x	n
Cc1ccc(N=Cc2c(C)[nH]n(-c3nc4ccccc4[nH]3)c2=O)cc1	n	84	66	n	n	n
Brc1csc(/C=N/Nc2nc3ccccc3s2)c1	n	n	n	n	n	n
Cn1c(SCc2c(F)cccc2Cl)nc2c(c1=O)SCC2	n	66	n	n	n	n

Screening results deposited in PubChem BioAssay by several laboratories.
